Results from ChEMBL document CHEMBL1124067, “Design of potent cyclic gonadotropin releasing hormone antagonists” (J Med Chem, 1988).
pKd: −log10 of the molar value. “And” between values parts separate entries of the source, which are not always exact repeats. Identical values can stand only once. Positions of bridges follow the written chain, without caps; N, C: chain ends. Non-standard residues stand in square brackets, D forms with d. Residues, ends and D or L forms follow the SMILES beside them. dPhe(4-Cl) = N[C@H](Cc1ccc(Cl)cc1)C(=O)O; dPhe(4-F) = N[C@H](Cc1ccc(F)cc1)C(=O)O; d2Nal = N[C@H](Cc1ccc2ccccc2c1)C(=O)O; d3Pal = N[C@H](Cc1cccnc1)C(=O)O; ΔPro = O=C(O)[C@@H]1C=CCN1; Dap = NC[C@H](N)C(=O)O

Key:
[1] = molecular target: T1, Gonadotropin-releasing hormone receptor (Rattus norvegicus, UniProt P30969); experiment: Inhibitory binding constant for Gonadotropin-releasing hormone receptor
T1 sequence (P30969 whole entry): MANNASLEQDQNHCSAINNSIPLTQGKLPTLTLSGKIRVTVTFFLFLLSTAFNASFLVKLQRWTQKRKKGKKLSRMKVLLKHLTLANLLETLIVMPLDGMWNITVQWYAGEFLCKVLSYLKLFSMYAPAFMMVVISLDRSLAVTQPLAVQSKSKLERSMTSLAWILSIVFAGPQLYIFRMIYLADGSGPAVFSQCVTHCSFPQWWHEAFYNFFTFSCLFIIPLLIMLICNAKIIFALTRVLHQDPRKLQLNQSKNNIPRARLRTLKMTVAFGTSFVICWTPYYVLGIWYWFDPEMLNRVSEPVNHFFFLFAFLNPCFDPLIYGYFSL

[2] = system: Rattus norvegicus; experiment: In vivo antiovulatory assay (AOA) carried out in rats injected sc; assay type: functional
How it was run: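 Antiovulatory assay following Corbin and Beattie. Cycling rats injected sc at noon on proestrus with peptide dissolved in saline (200 μL). Dose in micrograms; read-out is the number of rats ovulating out of the total.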

[3] = system: Rattus norvegicus; experiment: Effect of oral administration of compound (3 mg) on LH secretion by castrated male rats; ng of LH/mL; assay type: functional
How it was run: (§1)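 Adult Sprague-Dawley male rats, castrated under light ether anesthesia 7-10 days before assay. Peptide dissolved in 2 N HOAc, then diluted in 0.1% BSA-0.04 M phosphate buffer pH 7.4. Given by gavage tube (0.5 mL) under ether. Blood sampled before treatment and 5 h after. Plasma LH in ng/mL, mean ± SEM, five rats per treatment.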

[4] = species: Rattus norvegicus; experiment: Effect on GnRH-induced LH secretion in intact male rats at 20 ng of compound; ng of LH/mL; assay type: functional
[5] = species: Rattus norvegicus; experiment: Effect on GnRH-induced LH secretion in intact male rats at 50 ng of compound; ng of LH/mL; assay type: functional
[6] = system: Rattus norvegicus; experiment: Effect of oral administration of compound (1 mg) on LH secretion by castrated male rats; ng of LH/mL; assay type: functional; how it was run: as §1
[7] = molecular target: T2, Gonadotropin-releasing hormone receptor (Rattus norvegicus) (UniProt P30969); experiment: Inhibition of GnRH-stimulated LH secretion by cultured dispersed anterior pituitary cells; assay type: functional, cell-based; conditions: Pituitary gland cell
T2 sequence (whole entry): T1 sequence (P30969 whole entry)
How it was run: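 Cultured dispersed anterior pituitary cells. Antagonist inhibition of GnRH-stimulated LH secretion measured. Potency expressed relative to the standard [Ac-Δ3Pro1,DFpa2,DTrp3,6]GnRH (=1), with confidence range in parentheses.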

Row | pKd [1] | Compound | Dose [2] | also measured
1 | 9.57 | CC(=O)N1CC=C[C@H]1C(=O)N[C@H](Cc1ccc(F)cc1)C(=O)N[C@H](Cc1c[nH]c2ccccc12)C(=O)N[C@@H](CO)C(=O)N[C@@H](Cc1ccc(O)cc1)C(=O)N[C@H](Cc1c[nH]c2ccccc12)C(=O)N[C@@H](CC(C)C)C(=O)N[C@@H](CCCNC(=N)N)C(=O)N1CCC[C@H]1C(=O)NCC(N)=O (Ac-[ΔPro][dPhe(4-F)][dW]SY[dW]LRPG-NH2) | – | –
2 | – | CC(=O)N[C@H](Cc1ccc2ccccc2c1)C(=O)N[C@H](Cc1ccc(F)cc1)C(=O)N[C@H](Cc1c[nH]c2ccccc12)C(=O)N[C@H]1CC(=O)NC[C@@H](C(N)=O)NC(=O)[C@@H]2CCCN2C(=O)[C@H](CCCN=C(N)N)NC(=O)[C@H](CC(C)C)NC(=O)[C@@H](CCCN=C(N)N)NC(=O)[C@H](Cc2ccc(O)cc2)NC1=O (Ac-[d2Nal][dPhe(4-F)][dW]DY[dR]LRP[Dap]-NH2; lactam 4-10) | 1 µg and 2.5 µg | –
3 | 8.22 | CC(=O)N[C@H](Cc1ccc2ccccc2c1)C(=O)N[C@H](Cc1ccc(F)cc1)C(=O)N[C@H](Cc1c[nH]c2ccccc12)C(=O)N[C@H]1CSSC[C@@H](C(N)=O)NC(=O)[C@@H]2CCCN2C(=O)[C@H](CCCN=C(N)N)NC(=O)[C@H](CC(C)C)NC(=O)[C@@H](CCCN=C(N)N)NC(=O)[C@H](Cc2ccc(O)cc2)NC1=O | – | –
4 | 8.35 and 8.00 | CC(=O)N[C@H](Cc1ccc2ccccc2c1)C(=O)N[C@H](Cc1ccc(Cl)cc1)C(=O)N[C@H](Cc1cccnc1)C(=O)N[C@H]1CNC(=O)C[C@@H](C(N)=O)NC(=O)[C@@H]2CCCN2C(=O)[C@H](CCCNC(=N)N)NC(=O)[C@H](CC(C)C)NC(=O)[C@@H](Cc2cccnc2)NC(=O)[C@H](CCCNC(=N)N)NC1=O (Ac-[d2Nal][dPhe(4-Cl)][d3Pal][Dap]R[d3Pal]LRPD-NH2; lactam 4-10) | – | –
5 | 9.00 | CC(=O)N[C@H](Cc1ccc2ccccc2c1)C(=O)N[C@H](Cc1ccc(Cl)cc1)C(=O)N[C@H](Cc1cccnc1)C(=O)N[C@H]1CCC(=O)NC[C@@H](C(N)=O)NC(=O)[C@@H]2CCCN2C(=O)[C@H](CCCNC(=N)N)NC(=O)[C@H](CC(C)C)NC(=O)[C@@H](Cc2cccnc2)NC(=O)[C@H](CCCNC(=N)N)NC1=O [listing 1 of 2 here] | – | –
6 | – | CC(=O)N[C@H](Cc1ccc2ccccc2c1)C(=O)N[C@H](Cc1ccc(Cl)cc1)C(=O)N[C@H](Cc1cccnc1)C(=O)N[C@@H](CO)C(=O)N[C@@H](CCCNC(=N)N)C(=O)N[C@H](Cc1cccnc1)C(=O)N[C@@H](CC(C)C)C(=O)N[C@@H](CCCNC(=N)N)C(=O)N1CCC[C@H]1C(=O)N[C@H](C)C(N)=O (Ac-[d2Nal][dPhe(4-Cl)][d3Pal]SR[d3Pal]LRP[dA]-NH2) [listing 1 of 2 here] | 0.5 µg and 1 µg | –
7 | – | CC(=O)NC[C@H](NC(=O)[C@@H](Cc1cccnc1)NC(=O)[C@@H](Cc1ccc(Cl)cc1)NC(=O)[C@@H](Cc1ccc2ccccc2c1)NC(C)=O)C(=O)N[C@@H](CCCN=C(N)N)C(=O)N[C@H](Cc1cccnc1)C(=O)N[C@@H](CC(C)C)C(=O)N[C@@H](CCCN=C(N)N)C(=O)N1CCC[C@H]1C(=O)N[C@@H](CC(N)=O)C(N)=O [listing 1 of 2 here] | 50 µg | Activity [3]: 8.22
8 | 9.62 | CC(=O)N[C@H](Cc1ccc2ccccc2c1)C(=O)N[C@H](Cc1ccc(Cl)cc1)C(=O)N[C@H](Cc1cccnc1)C(=O)N[C@@H](CO)C(=O)N[C@@H](CCCNC(=N)N)C(=O)N[C@H](Cc1cccnc1)C(=O)N[C@@H](CC(C)C)C(=O)N[C@@H](CCCNC(=N)N)C(=O)N1CCC[C@H]1C(=O)N[C@H](C)C(N)=O (Ac-[d2Nal][dPhe(4-Cl)][d3Pal]SR[d3Pal]LRP[dA]-NH2) [listing 2 of 2 here] | – | –
9 | – | CC(C)C[C@H](NC(=O)CNC(=O)[C@H](Cc1ccc(O)cc1)NC(=O)[C@H](CO)NC(=O)[C@H](Cc1c[nH]c2ccccc12)NC(=O)[C@H](Cc1cnc[nH]1)NC(=O)[C@@H]1CCC(=O)N1)C(=O)N[C@@H](CCCNC(=N)N)C(=O)N1CCC[C@H]1C(=O)NCC(N)=O [GONADORELIN] | – | Activity [4]: 1.84; Activity [5]: 2.42
10 | 7.39 | CC(=O)N[C@H](Cc1ccc2ccccc2c1)C(=O)N[C@H](Cc1ccc(F)cc1)C(=O)N[C@H](Cc1c[nH]c2ccccc12)C(=O)N[C@H]1CC(=O)NCCC[C@@H](C(N)=O)NC(=O)[C@@H]2CCCN2C(=O)[C@H](CCCN=C(N)N)NC(=O)[C@H](CC(C)C)NC(=O)[C@@H](CCCN=C(N)N)NC(=O)[C@H](Cc2ccc(O)cc2)NC1=O | – | –
11 | 8.96 | CC(=O)N[C@H](Cc1ccc2ccccc2c1)C(=O)N[C@H](Cc1ccc(Cl)cc1)C(=O)N[C@H](Cc1cccnc1)C(=O)N[C@H]1CC(=O)NC[C@@H](C(N)=O)NC(=O)[C@@H]2CCCN2C(=O)[C@H](CCCNC(=N)N)NC(=O)[C@H](CC(C)C)NC(=O)[C@@H](Cc2cccnc2)NC(=O)[C@H](CCCNC(=N)N)NC1=O | – | –
12 | 8.96 | CC(=O)N[C@H](Cc1ccc2ccccc2c1)C(=O)N[C@H](Cc1ccc(F)cc1)C(=O)N[C@H](Cc1c[nH]c2ccccc12)C(=O)N[C@H]1CCC(=O)NC[C@@H](C(N)=O)NC(=O)[C@@H]2CCCN2C(=O)[C@H](CCCN=C(N)N)NC(=O)[C@H](CC(C)C)NC(=O)[C@@H](CCCN=C(N)N)NC(=O)[C@H](Cc2ccc(O)cc2)NC1=O | – | –
13 | 9.19 | CC(=O)N[C@H](Cc1ccc2ccccc2c1)C(=O)N[C@H](Cc1ccc(F)cc1)C(=O)N[C@H](Cc1c[nH]c2ccccc12)C(=O)N[C@@H](CO)C(=O)N[C@@H](Cc1ccc(O)cc1)C(=O)N[C@H](CCCN=C(N)N)C(=O)N[C@@H](CC(C)C)C(=O)N[C@@H](CCCN=C(N)N)C(=O)N1CCC[C@H]1C(=O)NCC(N)=O (Ac-[d2Nal][dPhe(4-F)][dW]SY[dR]LRPG-NH2) | 1 µg | Activity [6]: 6.4; Relative potency [7]: 0.6
14 | < 7.00 | CC(=O)N[C@H](Cc1ccc2ccccc2c1)C(=O)N[C@H](Cc1ccc(F)cc1)C(=O)N[C@H](Cc1c[nH]c2ccccc12)C(=O)N[C@H]1CNC(=O)C[C@@H](C(=O)NCC(N)=O)NC(=O)[C@H](CCCNC(=N)N)NC(=O)[C@H](CC(C)C)NC(=O)[C@@H](CCCNC(=N)N)NC(=O)[C@H](Cc2ccc(O)cc2)NC1=O | – | –
15 | 8.00 | CC(=O)N[C@H](Cc1ccc2ccccc2c1)C(=O)N[C@H](Cc1ccc(F)cc1)C(=O)N[C@H](Cc1c[nH]c2ccccc12)C(=O)N[C@H]1CNC(=O)C[C@@H](C(N)=O)NC(=O)[C@@H]2CCCN2C(=O)[C@H](CCCN=C(N)N)NC(=O)[C@H](CC(C)C)NC(=O)[C@@H](CCCN=C(N)N)NC(=O)[C@H](Cc2ccc(O)cc2)NC1=O | – | –
16 | – | CC(C)C[C@@H]1NC(=O)[C@@H](CCCN=C(N)N)NC(=O)[C@H](Cc2ccc(O)cc2)NC(=O)[C@@H](NC(=O)[C@@H](Cc2c[nH]c3ccccc23)NC(=O)[C@@H](Cc2ccc(F)cc2)NC(=O)[C@H](N)Cc2ccc3ccccc3c2)CSSC[C@@H](C(N)=O)NC(=O)[C@@H]2CCCN2C(=O)[C@H](CCCN=C(N)N)NC1=O | 50 µg and 100 µg | –
17 | 9.00 | CC(=O)NC[C@H](NC(=O)[C@@H](Cc1cccnc1)NC(=O)[C@@H](Cc1ccc(Cl)cc1)NC(=O)[C@@H](Cc1ccc2ccccc2c1)NC(C)=O)C(=O)N[C@@H](CCCN=C(N)N)C(=O)N[C@H](Cc1cccnc1)C(=O)N[C@@H](CC(C)C)C(=O)N[C@@H](CCCN=C(N)N)C(=O)N1CCC[C@H]1C(=O)N[C@@H](CC(N)=O)C(N)=O [listing 2 of 2 here] | – | –
18 | – | CC(=O)N[C@H](Cc1ccc2ccccc2c1)C(=O)N[C@H](Cc1ccc(Cl)cc1)C(=O)N[C@H](Cc1cccnc1)C(=O)N[C@H]1CCC(=O)NC[C@@H](C(N)=O)NC(=O)[C@@H]2CCCN2C(=O)[C@H](CCCNC(=N)N)NC(=O)[C@H](CC(C)C)NC(=O)[C@@H](Cc2cccnc2)NC(=O)[C@H](CCCNC(=N)N)NC1=O [listing 2 of 2 here] | 10 µg and 25 µg | –
19 | 7.96 | CC(=O)N[C@H](Cc1ccc2ccccc2c1)C(=O)N[C@H](Cc1ccc(Cl)cc1)C(=O)N[C@H](Cc1cccnc1)C(=O)N[C@H]1CC(=O)NCCC[C@@H](C(N)=O)NC(=O)[C@@H]2CCCN2C(=O)[C@H](CCCNC(=N)N)NC(=O)[C@H](CC(C)C)NC(=O)[C@@H](Cc2cccnc2)NC(=O)[C@H](CCCNC(=N)N)NC1=O | – | –
20 | 9.10 | CC(=O)N[C@H](Cc1ccc2ccccc2c1)C(=O)N[C@H](Cc1ccc(Cl)cc1)C(=O)N[C@H](Cc1cccnc1)C(=O)N[C@H]1CSSC[C@@H](C(N)=O)NC(=O)[C@@H]2CCCN2C(=O)[C@H](CCCNC(=N)N)NC(=O)[C@H](CC(C)C)NC(=O)[C@@H](Cc2cccnc2)NC(=O)[C@H](CCCNC(=N)N)NC1=O (Ac-[d2Nal][dPhe(4-Cl)][d3Pal]CR[d3Pal]LRPC-NH2; disulfide 4-10) | – | –
